Active and inactive are the calls of the source. The rule behind the calls is not given here.
What was measured:
Mus musculus [1] = assay: Anticonvulsant activity in CF1 albino mouse assessed as inhibition of maximal electroshock-induced seizures at 30 mg/kg, ip after 0.5 hrs; type: functional, organism-based; design: dose 30 mg/kg
Method in brief: (§1)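 Test compounds suspended in 0.5% methylcellulose and given ip to adult male CF no. 1 albino mice (18-25 g) at 0.01 mL/g body weight before maximal electroshock challenge.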

Mus musculus [2] = assay: Anticonvulsant activity in CF1 albino mouse assessed as inhibition of maximal electroshock-induced seizures at 300 mg/kg, ip after 0.5 hrs; type: functional, organism-based; design: dose 300 mg/kg; method in brief: as §1
Mus musculus [3] = assay: Teratogenic effect in SWV mouse assessed as live fetuses at 462 mg/kg, ip administered on morning of day 8 of gestation; type: toxicity, organism-based; design: dose 462 mg/kg, route intraperitoneal; conditions: in vivo
Method in brief: (§2)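 SWV inbred mice: two-month-old nulligravid females mated overnight with males and checked for vaginal plugs next morning; gestation onset taken as 10 p.m. the previous night. On gestation day 8.5 each dam got one ip injection, 0.55–2.7 mmol/kg, in 25% aqueous Cremophor EL (vehicle controls dosed alike), 10 μL/g body weight. Litters and implants tallied; resorptions and live fetuses reported as counts with percentages.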

Mus musculus [4] = assay: Teratogenic effect in SWV mouse assessed as fetuses with neural tube deffects at 279 mg/kg, ip administered on morning of day 8 of gestation; type: toxicity, organism-based; design: dose 279 mg/kg, route intraperitoneal; conditions: in vivo
Method in brief: (§3)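 Two-month-old nulligravid SWV females were mated overnight and checked for vaginal plugs the next morning; gestation onset was set at 10 p.m. the previous night. On gestation day 8.5, each dam received a single ip injection (0.55-2.7 mmol/kg range) or vehicle (25% aqueous Cremophor EL) at 10 μL/g body weight. Litters were scored for implants, resorptions, live and dead fetuses, and fetuses with neural tube defects.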

Mus musculus [5] = assay: Anticonvulsant activity in CF1 albino mouse assessed as inhibition of maximal electroshock-induced seizures at 30 mg/kg, ip after 4 hrs; type: functional, organism-based; design: dose 30 mg/kg; method in brief: as §1
Mus musculus [6] = assay: Teratogenic effect in SWV mouse assessed as live fetuses at 141 mg/kg, ip administered on morning of day 8 of gestation; type: toxicity, organism-based; design: dose 141 mg/kg, route intraperitoneal; conditions: in vivo; method in brief: as §3
Mus musculus [7] = assay: Teratogenic effect in SWV mouse assessed as fetuses with neural tube deffects at 462 mg/kg, ip administered on morning of day 8 of gestation; type: toxicity, organism-based; design: dose 462 mg/kg, route intraperitoneal; conditions: in vivo; method in brief: as §3
Rattus norvegicus [8] = assay: Anticonvulsant activity in Sprague-Dawley rat assessed as inhibition of maximal electroshock-induced seizures at 30 mg/kg, po after 4 hrs
Mus musculus [9] = assay: Anticonvulsant activity in CF1 albino mouse assessed as inhibition of subcutaneous pentylenetetrazole-induced seizures at 30 mg/kg, ip after 0.5 hrs; type: functional, organism-based; design: dose 30 mg/kg
Method in brief: (§4)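 Adult male CF no. 1 albino mice (18-25 g) dosed ip with compound suspended in 0.5% methylcellulose (0.01 mL/g). Convulsant: pentylenetetrazol dissolved in 0.9% saline as a 0.85% solution for mice, given subcutaneously.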

Mus musculus [10] = assay: Anticonvulsant activity in CF1 albino mouse assessed as inhibition of subcutaneous pentylenetetrazole-induced seizures at 300 mg/kg, ip after 4 hrs; type: functional, organism-based; design: dose 300 mg/kg; method in brief: as §4
Mus musculus [11] = assay: Neurotoxicity in CF1 albino mouse assessed as motor impairment at 100 mg/kg, ip after 4 hrs; type: toxicity, organism-based; design: dose 100 mg/kg, route intraperitoneal; conditions: in vivo
Mus musculus [12] = assay: Anticonvulsant activity in CF1 albino mouse assessed as inhibition of subcutaneous pentylenetetrazole-induced seizures at 30 mg/kg, ip after 4 hrs; type: functional, organism-based; design: dose 30 mg/kg; method in brief: as §4
Mus musculus [13] = assay: Anticonvulsant activity in CF1 albino mouse assessed as inhibition of subcutaneous pentylenetetrazole-induced seizures at 100 mg/kg, ip after 0.5 hrs; type: functional, organism-based; design: dose 100 mg/kg; method in brief: as §4
Mus musculus [14] = assay: Anticonvulsant activity in CF1 albino mouse assessed as inhibition of maximal electroshock-induced seizures at 100 mg/kg, ip after 4 hrs; type: functional, organism-based; design: dose 100 mg/kg; method in brief: as §1
Rattus norvegicus [15] = organism: Rattus norvegicus; assay: Protective index, ratio of TD50 for rat to ED50 for maximal electroshock-induced rat seizure model
Mus musculus [16] = assay: Teratogenic effect in SWV mouse assessed as resorptions at 462 mg/kg, ip administered on morning of day 8 of gestation; type: toxicity, organism-based; design: dose 462 mg/kg, route intraperitoneal; conditions: in vivo; method in brief: as §2
Rattus norvegicus [17] = assay: Anticonvulsant activity in Sprague-Dawley rat assessed as inhibition of maximal electroshock-induced seizures at 30 mg/kg, po after 2 hrs
Mus musculus [18] = assay: Anticonvulsant activity in CF1 albino mouse assessed as inhibition of subcutaneous pentylenetetrazole-induced seizures at 300 mg/kg, ip after 0.5 hrs; type: functional, organism-based; design: dose 300 mg/kg; method in brief: as §4
Rattus norvegicus [19] = assay: Anticonvulsant activity in Sprague-Dawley rat assessed as inhibition of maximal electroshock-induced seizures at 30 mg/kg, po after 1 hr
Mus musculus [20] = assay: Teratogenic effect in SWV mouse assessed as resorptions at 141 mg/kg, ip administered on morning of day 8 of gestation; type: toxicity, organism-based; design: dose 141 mg/kg, route intraperitoneal; conditions: in vivo; method in brief: as §2
Mus musculus [21] = assay: Teratogenic effect in SWV mouse assessed as live fetuses at 279 mg/kg, ip administered on morning of day 8 of gestation; type: toxicity, organism-based; design: dose 279 mg/kg, route intraperitoneal; conditions: in vivo; method in brief: as §3
Mus musculus [22] = assay: Anticonvulsant activity in CF1 albino mouse assessed as inhibition of maximal electroshock-induced seizures at 100 mg/kg, ip after 0.5 hrs; type: functional, organism-based; design: dose 100 mg/kg; method in brief: as §1
Mus musculus [23] = assay: Anticonvulsant activity in CF1 albino mouse assessed as inhibition of subcutaneous pentylenetetrazole-induced seizures at 100 mg/kg, ip after 4 hrs; type: functional, organism-based; design: dose 100 mg/kg; method in brief: as §4
Rattus norvegicus [24] = assay: Neurotoxicity in Sprague-Dawley rat assessed as motor impairment at 30 mg/kg, po after 0.25 to 4 hrs; conditions: in vivo
Mus musculus [25] = assay: Anticonvulsant activity in CF1 albino mouse assessed as inhibition of maximal electroshock-induced seizures at 300 mg/kg, ip after 4 hrs; type: functional, organism-based; design: dose 300 mg/kg; method in brief: as §1
Mus musculus [26] = assay: Neurotoxicity in CF1 albino mouse assessed as motor impairment at 30 mg/kg, ip after 4 hrs; type: toxicity, organism-based; design: dose 30 mg/kg, route intraperitoneal; conditions: in vivo
Rattus norvegicus [27] = assay: Anticonvulsant activity in po dosed rat assessed as inhibition of maximal electroshock-induced seizures
Mus musculus [28] = assay: Neurotoxicity in CF1 albino mouse assessed as motor impairment at 300 mg/kg, ip after 4 hrs; type: toxicity, organism-based; design: dose 300 mg/kg, route intraperitoneal; conditions: in vivo
Mus musculus [29] = assay: Teratogenic effect in SWV mouse assessed as resorptions at 279 mg/kg, ip administered on morning of day 8 of gestation; type: toxicity, organism-based; design: dose 279 mg/kg, route intraperitoneal; conditions: in vivo; method in brief: as §2

In the case of `CCC(C)C(=O)Nc1ccc(S(N)(=O)=O)cc1` (centres undefined), the Activity (Mus musculus [1]) is reported as “Active”, the Activity (Mus musculus [2]) is reported as “Active” and the Activity (Mus musculus [3]) is reported as 50.9%. The Activity (Mus musculus [4]) was 4.4%, the Activity (Mus musculus [5]) was “Active” and the Activity (Mus musculus [6]) was 91.8%. The Activity (Mus musculus [7]) was 25.4%, the Activity (Rattus norvegicus [8]) was “Active” and the Activity (Mus musculus [9]) was “inactive”. For the same molecule, the Activity (Mus musculus [10]) was “inactive”, the Activity (Mus musculus [11]) was “Non-toxic” and the Activity (Mus musculus [12]) was “inactive”. For the same molecule, the Activity (Mus musculus [13]) was “inactive”, the Activity (Mus musculus [14]) was “Active” and the “Ratio TD50/ED50” value (Rattus norvegicus [15]) was >65.7. For the same molecule, the Activity (Mus musculus [16]) was 49.1%, the Activity (Rattus norvegicus [17]) was “Active” and the Activity (Mus musculus [18]) was “inactive”. For the same molecule, the Activity (Rattus norvegicus [19]) was “Active”, the Activity (Mus musculus [20]) was 8.2% and the Activity (Mus musculus [21]) was 91.2%. For the same molecule, the Activity (Mus musculus [22]) was “Active”, the Activity (Mus musculus [23]) was “inactive” and the Activity (Rattus norvegicus [24]) was “Non-toxic”. For the same molecule, the Activity (Mus musculus [25]) was “Active”, the Activity (Mus musculus [26]) was “Non-toxic” and the ED50 (Rattus norvegicus [27]) was 7.6 mg/kg. The Activity (Mus musculus [28]) was “Non-toxic” and the Activity (Mus musculus [29]) was 8.8%.

Source: ChEMBL document CHEMBL1155468, “Syntheses and evaluation of anticonvulsant profile and teratogenicity of novel amide derivatives of branched aliphatic carboxylic acids with 4-aminobenzensulfonamide” (J Med Chem, 2010)
